Sampled rows, rich in hits. Any-hit rate of the full collection: about 3%.
hiPSC survival: increases survival of single human iPS cells | 0.044% of 360,000 active | survival enhancement, % at 20 µM | hiPSC single-cell survival, ATPlite luminescence; 100% = ROCK inhibitor wells, 0% = DMSO; in the data active = survival enhancement above about 18%;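 also: cells exposed to compounds for 16 hours before the ATP read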
MPTP block: permeability transition pore inhibition | 1.4% of 360,000 active | inhibition, % at 10 µM | isolated mouse mitochondria, Ca2+ swelling absorbance, 30 min;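 active = inhibition of 50% or more, scaled per plate between neutral and stimulator controls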
UBC13 polyUb: human UBC13 polyubiquitination inhibition. P61088. UBC13 polyubiquitin chain formation, TR-FRET. inhibition, % at 20 µM. 0.47% of 330,000 active. AID 485273; in the data active = inhibition above about 45%, passing the limit was not always enough
Target sequence (P61088 whole entry, looked up): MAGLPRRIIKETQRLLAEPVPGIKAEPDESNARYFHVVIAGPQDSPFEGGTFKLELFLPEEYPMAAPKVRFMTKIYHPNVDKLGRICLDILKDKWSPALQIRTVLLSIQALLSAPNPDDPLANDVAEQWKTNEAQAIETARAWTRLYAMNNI
Granule exo inh: lytic granule exocytosis inhibition; TALL-104 LAMP-1 surface exposure, flow cytometry; cells stimulated with thapsigargin and PMA; inhibition, % at 10 µM; 0.66% of 360,000 active; AID 651702;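 active = inhibition above about 55%, limit read from the data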
Apaf-1 inh: inhibitors of human Apaf-1 apoptosome. O14727. reconstituted apoptosome caspase-3 activity, DEVD-Rh110 fluorescence. inhibition, % at 20 µM. 0.71% of 330,000 active. AID 489030; active = inhibition of at least 40% at 20 µM
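Material: reconstituted apoptosome with Apaf-1, cytochrome c, caspase-9, procaspase-3, dATP. Technique: Rh110 fluorescence intensity. Buffer or medium: pH 7.5 Hepes buffer with CHAPS, BSA, DTT. Times: 30 min plus 50 min, RT.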
beta cell repl: inducers of beta-cell replication in MIN6 cells; MIN6 cells proliferation, ATPlite luminescence, 48 h; cells starved in 0.2% serum; 100% = growth in 10% serum; proliferation, % at 10 µM; 0.29% of 330,000 active;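 active = compounds whose signal lies at least 3.5 SD above the mean of all wells on their plate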
Apaf-1 inh conf2: confirmation of Apaf-1 inhibitors. shares compounds with Apaf-1 inh. inhibition, % at 20 µM. AID 504614. reconstituted apoptosome, caspase-3 DEVD-Rh110 fluorescence. 25% of 1,800 active;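 active = mean inhibition of at least 40% at 20 µM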
Rh110 interf inh: Rh110 signal interference in Apaf-1 inhibitor counter-screen; shares compounds with Apaf-1 inh; Rh110 fluorescence interference, quenched caspase reaction; activation (fluorescence interference), % at 20 µM; 1,800 tested, under 10 active;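 active = signal rise of 40% or more at 20 µM, treated as a fluorescence artifact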
Fluor interf inh: shows fluorescence interference in the Apaf-1 inhibitor assay format. shares compounds with Apaf-1 inh. fluorescence interference counterscreen, Apaf-1 assay format. IC50, µM. 460 tested, under 10 active; call rule not given here
Hits are given with their value; – = inactive; · = not tested or not shown.

SMILES	hiPSC survival	MPTP block	UBC13 polyUb	Granule exo inh	Apaf-1 inh	beta cell repl	Apaf-1 inh conf2	Rh110 interf inh	others
CC1(C)CCc2cc(S(=O)(=O)N3CCN(S(=O)(=O)c4c(F)cccc4F)CC3)ccc2O1	–	–	–	–	–	–	·	·
O=C(Nc1cccc(O)c1)N1CCOCC1	–	–	–	–	–	–	·	·
CCN(CC)CCN(C(=O)c1ccc(C(=O)c2ccccc2)cc1)c1nc2ccc(OC)cc2s1	–	–	–	–	44.5	–	–	–
CCOC(=O)c1c(NC(=O)c2cccs2)sc(C)c1CC	–	–	–	–	51.1	–	–	–
COc1cccc2sc(N(CCN(C)C)C(=O)c3ccc4c(c3)CCCC4)nc12	–	–	–	–	50	–	–	–
C[C@@H]1[C@H]2[C@@H]3CC[C@@H](C3)[C@H]2CN[C@H]1c1cn(Cc2ccccc2)c2ccccc12	–	–	·	–	62	·	–	–
CCOC(=O)c1nn(-c2ccc(C)c(C)c2)c(=O)c2c(N)scc12	–	–	–	–	56.3	–	41.0	–	Fluor interf inh=–
COc1ccc(Cn2c(N)c(C#N)c3nc4ccccc4nc32)cc1OC	–	–	–	–	86	–	–	–
COc1cc(NC(=O)COC(=O)Cn2cnc3c2c(=O)n(C)c(=O)n3C)cc(OC)c1	–	–	–	–	–	–	·	·
Cc1ccc(-n2c(SCC(=O)Nc3cc(C)on3)nc3c([nH]c4ccccc43)c2=O)cc1	–	–	–	–	54	–	–	–
NNc1nc2c(F)cccc2s1	–	–	–	–	–	–	·	·
CCC(=O)Nc1ccc2nc(C3CC3)n(Cc3ccccc3)c(=O)c2c1	–	–	–	–	–	–	·	·
CC(O)(c1ccc(F)c(F)c1)c1nc(/C=C/c2ccc(C(F)(F)F)cc2)cs1 (configuration not stated)	–	–	·	–	·	·	·	·
O=c1ccnc(Nc2ccc([N+](=O)[O-])cc2)[nH]1	–	–	–	–	–	–	·	·
CC1(C)Cc2c(sc(NC(=O)COc3cccc4ccccc34)c2C#N)C(C)(C)N1	–	–	–	–	46	–	–	–
CC(C)(C)c1ccc(-c2nn(CCC#N)cc2/C=N/O)cc1	–	–	–	–	50	–	–	–
CCCCCCC(=O)Nc1nc(C)c(-c2csc(Nc3cc(OC)ccc3OC)n2)s1	–	–	–	–	49.0	–	–	–
COC(=O)C(Cc1ccccc1)NC(=O)CNS(=O)(=O)c1ccc(Br)cc1 (configuration not stated)	–	–	–	–	–	–	·	·
S=C(Nc1ccc2nsnc2c1)N1CCCCCC1	–	–	–	76.6	92.6	–	–	–
COc1cc(C)c2c(c1C=O)Oc1c(c(C)c(O)c3c1C(O)OC3=O)OC2=O (configuration not stated)	–	–	–	–	56	–	–	–
COc1cc(C2(c3ccc(O)c(OC)c3)C(=O)Nc3c(C)cc(Br)cc32)ccc1O	–	–	–	–	–	–	·	·
COC(=O)c1ccc(-c2ccc(C(c3c(C)[nH][nH]c3=O)c3c(C)[nH][nH]c3=O)o2)cc1	–	–	–	–	44	–	42	–	Fluor interf inh=–
O=C(O)c1ccc(NC2=C(N3CCOCC3)C(=O)c3ccccc3C2=O)cc1	–	–	–	–	68	–	51	–	Fluor interf inh=–
CN(C)CCN(C(=O)c1cccc2ccccc12)c1nc2cc3c(cc2s1)OCO3	–	–	–	–	52	–	–	–
Cc1cc(C)c2sc(N(CCCN(C)C)C(=O)c3ccc(Br)s3)nc2c1	–	–	–	–	–	–	·	·
OC(c1cccc(Cl)c1)c1ncc(-c2cccc3ccccc23)[nH]1 (configuration not stated)	–	–	·	–	·	·	·	·
CCNc1ccccc1CP(=O)(c1ccccc1)c1ccccc1O (configuration not stated)	·	·	–	·	87	–	–	–
